Phagocyt inh – inhibitors of macrophage phagocytosis, primary screen, imaging, J774A.1 cells, IgG beads. J774A.1 macrophage IgG-bead phagocytosis. inhibition, % at 5 µM. 110,000 compounds, 0.07% hits. AID 1029, 2008;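 active = inhibition above the mean of the plate negative controls plus 5 SD, cut at about 13% in these data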;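 note: phagocytic index as fraction of beads internalized from green versus red external bead signal; plate controls were DMSO negative control for no effect and cytochalasin-D positive control for full effect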
Rev-RRE block – HIV-1 Rev-RRE binding inhibitors, primary screen, biochemical, FRET, protein-RNA interaction | 97,000 compounds, 0.79% hits | Rev peptide-RRE RNA binding | inhibition, % at 8 µM | P05866;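 active = inhibition above the screen-wide mean plus 3 SD, cut at about 35% in these data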;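 note: 0% = median DMSO wells and 100% = median Neomycin B control wells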
Target sequence (P05866 whole entry, looked up): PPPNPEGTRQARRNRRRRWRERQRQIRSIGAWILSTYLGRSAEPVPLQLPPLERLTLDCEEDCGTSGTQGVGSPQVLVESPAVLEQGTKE
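Test system – labelled RRE RNA duplex and labelled Rev peptide · Signal – fluorescein-to-Cy5 FRET, 480 nm excitation · Evaluation – % inhibition of FRET ratio versus controls · Benchmarks – DMSO low control, neomycin B high control · Incubation – 5 min RNA-compound premix plus 15 min binding step, 25 °C · Medium – HEPES pH 7.5 salt buffer with EDTA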
Cav3 T inh – Cav3.2 calcium influx blockers – cell-based, Fluo-4 calcium fluorescence, FDSS, MLSMR library, primary screen; Cav3.2-expressing cells; stronger effect = lower value; Voltage-dependent T-type calcium channel subunit alpha-1H (Homo sapiens), O95180; B-score at 10 µM; 100,000 compounds, 4% hits; AID 449739, 2010;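 active = single-dose well whose peak fluorescence ratio is a statistical outlier from its plate by either plate-standardised score or position-corrected B-score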
Measles CPE – compounds protecting cells from measles virus cytopathic effect, primary screen, measles RdRp inhibitor project, single point, MLSMR library, absorbance | Measles virus-infected cells, CPE protection | protection (pct of control), % at 4 µM | 140,000 compounds, 1.5% hits; in the data active = protection mostly above about 24%, no sharp cut-off; inactive = mostly below about 26%
DAT uptake mod – changed hDAT dopamine uptake under cocaine IC80, either direction, primary screen, cocaine antagonist project, cell-based, LLC-PK1 hDAT, [14C]-dopamine uptake, MLSMR; LLC-PK1 hDAT cells, [14C]-dopamine uptake with cocaine IC80; actives deviate in either direction; B-score at 10 µM; 110,000 compounds, 1.3% hits; AID 449768, 2010;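 active = Z score or B-score, a plate-position-corrected score, falls beyond the plate's 99.7% confidence bounds, in either direction; inactive = both scores lie inside the 99.7% bounds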;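 note: scored against the spread of the other compound wells on the same plate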
PTK2B oligo ant – antagonists of Pyk2 self-association, primary screen, Q293 cells, FERM NanoBiT luminescence, HTS. stronger effect = lower value. z-score (the deposit names both 25 µM and 10 µM). 99,000 compounds, 0.83% hits. AID 1347419, 2020;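 active = Z-score of -3 or lower, scaled per plate to the spread of control and sample wells; inactive = z-score above -3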;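 note: negative z-score means lost luminescence so less FERM oligomerization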
* marks the source's active call; other numbers are inactive results; . = no result shown; [ ] = remark or other dose. The list is not random: actives were taken first. Their share in the collection is about 5.9%.

SMILES	Phagocyt inh	Rev-RRE block	Cav3 T inh	Measles CPE	DAT uptake mod	PTK2B oligo ant
O=c1[nH]c(/C=C/c2ccccc2OC(F)F)nc2c1cnn2-c1ccccc1	.	.	.	3	.	.
Cc1ccc(Oc2cnc3ccccc3n2)cc1	3	7	-1.2	67*	0.96	-0.03
Cn1nc(C(=O)NCc2cccnc2)c2ccccc2c1=O	0	9	0.47	6	-0.02	0.95
Cc1ccccc1-c1nc2ccccc2c(=O)n1/N=C/c1ccccc1[N+](=O)[O-]	-1	7	-1.9	14	1.1*	0.46
CCc1ccc(N/C(SC)=C(/C#N)C(N)=O)cc1	.	8	0.031	40*	-0.31	-0.36
O=C(Nc1ccc(O)cc1)c1ccc(C(=O)c2ccccc2)o1	-1	5	-0.31	5	0.13	-3.2*
COc1ccccc1N(CC(=O)NC(C)(C)C)S(=O)(=O)c1cccs1	0	.	.	4	.	.
CC(=Nc1ccc(C)cc1)c1sc2ccccc2c1O	-1	44*	-0.89	9	-1.1	-0.36
O=C1C=C(O)c2cccc(O)c2C1=O	.	.	0.54	.	0.17	.
NC(=O)CC(NC(=O)Cc1ccc(Br)cc1)c1ccc(N2CCN(c3ccc(F)cc3)CC2)c([N+](=O)[O-])c1 (configuration not stated)	.	.	0.97	.	-0.74	.
COc1cccc(NC(=O)Nc2ccc3c(c2)N(C)C(=O)CS3)c1	.	6	-0.77	7	0.6	-4*
c1ccc(-c2cn3nc(-c4ccccc4)c(-c4ccccc4)nc3n2)cc1	.	98*[fluorescence artefact?]	-5.3*	6	0.92	-0.23
CCN(CC(=O)NC(=O)NC1CCCCC1)Cc1nc2ccccc2c(=O)[nH]1	0	10	-0.2	7	0.46	0.61
CC(=O)N1CC=C2C(C#N)=C(N)C(C#N)(C#N)C(CCc3ccccc3)C2C1 (configuration not stated)	-2	.	1.1	28	0.79	0.1
Cc1ccc(Cl)cc1N1CCN(C(=O)C2CCN(c3nnc(-n4cccc4)s3)CC2)CC1	0	.	-8.2*	13	1.2	.
Nc1cccc(Nc2nc(OC(C(F)(F)F)C(F)(F)F)nc(OC(C(F)(F)F)C(F)(F)F)n2)c1	.	18	-3.4	42*	0.2	-1.7
Cn1c(=O)c2c(nc(CN3CCc4ccccc4C3)n2Cc2cccc(Cl)c2)n(C)c1=O	-2	.	-4.2*	6	1.7	.
COc1cc2c(cc1OC)C(=O)CC(C)S2 (configuration not stated)	.	4	0.18	6	-1.9	-0.12
CCc1cc2c(CN3CCN(CCO)CC3)cc(=O)oc2cc1O	1	12	.	20	1.6	0.61
N#Cc1nc(Cc2ccccc2)oc1N1CCC(Cc2ccccc2)CC1	-2	16	-5.2*	5	1.1	0.73
O=C(CSc1nnc(-c2cccs2)o1)Nc1cccc(S(=O)(=O)N2CCCCC2)c1	-11	.	.	12	.	.
c1cncc(C2Nc3ccccc3-c3nc4ccccc4n32)c1 (configuration not stated)	-1	6	1.6	8	0.33	-3.3*
CC(=O)c1c(C)[nH]c(C(=O)OCC(=O)N2CCc3ccccc32)c1C	2	-4	-0.88	3	-2.6*	1.4
CCC1Oc2ccc(C)cc2N(CC(=O)N2CCN(c3ccc(F)cc3)CC2)C1=O (configuration not stated)	0	3	-4.5	28*	0.93	.

Assay outcomes as filed in PubChem BioAssay.
